In ChEMBL document CHEMBL3593207, “Imidazole clubbed 1,3,4-oxadiazole derivatives as potential antifungal agents” (2015):
≈ marks a conversion by molar mass, not a printed value. Blank lines part the entries; values can stand above or below the compound they belong to.

What was measured:
Candida albicans [1] = experiment: Antifungal activity against clinical isolates of Candida albicans 2367 by broth microdilution assay; format: functional
Outline: (§1)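 CLSI M27-A3 broth microdilution. Compounds diluted to 1 mg/ml in 1% DMSO. Fluconazole (1 mg/ml) served as positive control, 1% DMSO as vehicle control, with media and culture controls. Triplicate at each concentration, repeated thrice. Inocula came from YPDA stocks subcultured in broth for 48 h at 37 °C.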

Candida tropicalis [2] = experiment: Antifungal activity against clinical isolates of Candida tropicalis 2356 by broth microdilution assay; format: functional; outline: as §1
Candida tropicalis [3] = experiment: Antifungal activity against Candida tropicalis ATCC 750 by broth microdilution assay; format: functional; outline: as §1
Candida tropicalis [4] = experiment: Antifungal activity against clinical isolates of Candida tropicalis 2029 by broth microdilution assay; format: functional; outline: as §1
Candida albicans [5] = experiment: Antifungal activity against clinical isolates of Candida albicans 2779 by broth microdilution assay; format: functional; outline: as §1
Candida albicans [6] = experiment: Antifungal activity against Candida albicans ATCC 10261 by broth microdilution assay; format: functional; outline: as §1
Candida albicans [7] = experiment: Antifungal activity against clinical isolates of Candida albicans 2323 by broth microdilution assay; format: functional; outline: as §1
Candida albicans [8] = experiment: Cytotoxicity against Candida albicans ATCC 10261 at 1/4 MIC after 24 hrs by WST1 assay; format: functional
Outline: (§2)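 Candida cells were exposed to MIC and sub-MIC levels for 24 h in microplates, then to WST-1/CEC dye for 30 min at 37 °C. Plates were shaken 1 min and the reaction stopped with 1% SDS. Formazan was read at 450 nm. % cytotoxicity = 100 × (cell control − experimental)/cell control. Triplicates, mean ± SD.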

Candida albicans [9] = experiment: Inhibition of ergosterol biosynthesis in Candida albicans 2323 assessed as ergosterol content at 1/2 MIC after 16 hrs by spectrophotometer analysis; format: functional; design: scale not given: the % may be the effect or the level left
Outline: (§3)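 Cells were pelleted and washed, and wet weight taken. Pellets were saponified in 25% alcoholic KOH at 85 °C for 1 h. Sterols were extracted into n-heptane/water. Ergosterol content is expressed relative to untreated control cells.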

Candida tropicalis [10] = experiment: Inhibition of ergosterol biosynthesis in Candida tropicalis 2356 assessed as ergosterol content at MIC after 16 hrs by spectrophotometer analysis; format: functional; design: scale not given: the % may be the effect or the level left; outline: as §3
Candida tropicalis [11] = experiment: Inhibition of ergosterol biosynthesis in Candida tropicalis 2356 assessed as ergosterol content at 1/2 MIC after 16 hrs by spectrophotometer analysis; format: functional; design: scale not given: the % may be the effect or the level left; outline: as §3
Candida albicans [12] = experiment: Antifungal activity against clinical isolates of Candida albicans 2323 at 2 times MIC after 48 hrs by disc diffusion assay; format: functional
Outline: (§4)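 Cells (10^3 cells ml−1) grown in YPD were mixed into molten agar (~40 °C) and poured into 100-mm plates. Filter discs (4 mm) were spotted with 10 µl of compound at 1/2 × MIC, MIC or 2 × MIC. Fluconazole and 1% DMSO were the controls. Plates were incubated at 37 °C for 48 h and inhibition zone diameters recorded in mm.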

Candida albicans [13] = experiment: Antifungal activity against clinical isolates of Candida albicans 2323 at half MIC after 48 hrs by disc diffusion assay; format: functional; outline: as §4
Candida albicans [14] = experiment: Antifungal activity against Candida albicans ATCC 10261 at MIC after 48 hrs by disc diffusion assay; format: functional; outline: as §4
Candida albicans [15] = experiment: Inhibition of ergosterol biosynthesis in Candida albicans 2779 assessed as ergosterol content at MIC after 16 hrs by spectrophotometer analysis; format: functional; design: scale not given: the % may be the effect or the level left; outline: as §3
Candida albicans [16] = experiment: Inhibition of ergosterol biosynthesis in Candida albicans 2779 assessed as ergosterol content at 1/2 MIC after 16 hrs by spectrophotometer analysis; format: functional; design: scale not given: the % may be the effect or the level left; outline: as §3
Candida tropicalis [17] = experiment: Antifungal activity against clinical isolates of Candida tropicalis 2029 at half MIC after 48 hrs by disc diffusion assay; format: functional; outline: as §4
Candida albicans [18] = experiment: Antifungal activity against Candida albicans ATCC 10261 at half MIC after 48 hrs by disc diffusion assay; format: functional; outline: as §4
Candida albicans [19] = experiment: Antifungal activity against clinical isolates of Candida albicans 2323 at MIC after 48 hrs by disc diffusion assay; format: functional; outline: as §4
Candida albicans [20] = experiment: Inhibition of ergosterol biosynthesis in Candida albicans 2367 assessed as ergosterol content at MIC after 16 hrs by spectrophotometer analysis; format: functional; design: scale not given: the % may be the effect or the level left; outline: as §3
Candida tropicalis [21] = experiment: Antifungal activity against clinical isolates of Candida tropicalis 2356 at 2 times MIC after 48 hrs by disc diffusion assay; format: functional; outline: as §4
Candida albicans [22] = experiment: Cytotoxicity against clinical isolates of Candida albicans 2779 at 1/4 MIC after 24 hrs by WST1 assay; format: functional; outline: as §2
Candida albicans [23] = experiment: Cytotoxicity against Candida albicans ATCC 10261 at MIC after 24 hrs by WST1 assay; format: functional; outline: as §2
Candida albicans [24] = experiment: Inhibition of ergosterol biosynthesis in Candida albicans ATCC 10261 assessed as ergosterol content at 1/2 MIC after 16 hrs by spectrophotometer analysis; format: functional; design: scale not given: the % may be the effect or the level left; outline: as §3
Candida albicans [25] = experiment: Inhibition of ergosterol biosynthesis in Candida albicans 2367 assessed as ergosterol content at 1/2 MIC after 16 hrs by spectrophotometer analysis; format: functional; design: scale not given: the % may be the effect or the level left; outline: as §3
Candida albicans [26] = experiment: Antifungal activity against clinical isolates of Candida albicans 2367 at 2 times MIC after 48 hrs by disc diffusion assay; format: functional; outline: as §4
Candida tropicalis [27] = experiment: Antifungal activity against Candida tropicalis ATCC 750 at MIC after 48 hrs by disc diffusion assay; format: functional; outline: as §4
Candida tropicalis [28] = experiment: Cytotoxicity against Candida tropicalis ATCC 750 at 1/4 MIC after 24 hrs by WST1 assay
Candida tropicalis [29] = experiment: Antifungal activity against Candida tropicalis ATCC 750 at 2 times MIC after 48 hrs by disc diffusion assay; format: functional; outline: as §4
Candida albicans [30] = experiment: Inhibition of ergosterol biosynthesis in Candida albicans 2323 assessed as ergosterol content at MIC after 16 hrs by spectrophotometer analysis; format: functional; design: scale not given: the % may be the effect or the level left; outline: as §3
Candida tropicalis [31] = experiment: Cytotoxicity against Candida tropicalis ATCC 750 at 1/2 MIC after 24 hrs by WST1 assay
Candida tropicalis [32] = experiment: Antifungal activity against clinical isolates of Candida tropicalis 2356 at MIC after 48 hrs by disc diffusion assay; format: functional; outline: as §4
Candida albicans [33] = experiment: Antifungal activity against Candida albicans ATCC 10261 at 2 times MIC after 48 hrs by disc diffusion assay; format: functional; outline: as §4
Candida tropicalis [34] = experiment: Antifungal activity against clinical isolates of Candida tropicalis 2029 at MIC after 48 hrs by disc diffusion assay; format: functional; outline: as §4
Candida tropicalis [35] = experiment: Inhibition of ergosterol biosynthesis in Candida tropicalis 2029 assessed as ergosterol content at MIC after 16 hrs by spectrophotometer analysis; format: functional; design: scale not given: the % may be the effect or the level left; outline: as §3
Candida tropicalis [36] = experiment: Antifungal activity against clinical isolates of Candida tropicalis 2356 at half MIC after 48 hrs by disc diffusion assay; format: functional; outline: as §4
Candida tropicalis [37] = experiment: Antifungal activity against Candida tropicalis ATCC 750 at half MIC after 48 hrs by disc diffusion assay; format: functional; outline: as §4
Candida albicans [38] = experiment: Antifungal activity against clinical isolates of Candida albicans 2779 at 2 times MIC after 48 hrs by disc diffusion assay; format: functional; outline: as §4
Candida tropicalis [39] = experiment: Cytotoxicity against Candida tropicalis ATCC 750 at MIC after 24 hrs by WST1 assay
Candida albicans [40] = experiment: Antifungal activity against clinical isolates of Candida albicans 2367 at MIC after 48 hrs by disc diffusion assay; format: functional; outline: as §4
Candida tropicalis [41] = experiment: Inhibition of ergosterol biosynthesis in Candida tropicalis ATCC 750 assessed as ergosterol content at 1/2 MIC after 16 hrs by spectrophotometer analysis; format: functional; design: scale not given: the % may be the effect or the level left; outline: as §3
Candida albicans [42] = experiment: Inhibition of ergosterol biosynthesis in Candida albicans ATCC 10261 assessed as ergosterol content at MIC after 16 hrs by spectrophotometer analysis; format: functional; design: scale not given: the % may be the effect or the level left; outline: as §3
Candida albicans [43] = experiment: Antifungal activity against clinical isolates of Candida albicans 2779 at MIC after 48 hrs by disc diffusion assay; format: functional; outline: as §4
Candida tropicalis [44] = experiment: Inhibition of ergosterol biosynthesis in Candida tropicalis 2029 assessed as ergosterol content at 1/2 MIC after 16 hrs by spectrophotometer analysis; format: functional; design: scale not given: the % may be the effect or the level left; outline: as §3
Candida albicans [45] = experiment: Antifungal activity against clinical isolates of Candida albicans 2367 at half MIC after 48 hrs by disc diffusion assay; format: functional; outline: as §4
Candida tropicalis [46] = experiment: Antifungal activity against clinical isolates of Candida tropicalis 2029 at 2 times MIC after 48 hrs by disc diffusion assay; format: functional; outline: as §4
Candida albicans [47] = experiment: Cytotoxicity against Candida albicans ATCC 10261 at 1/2 MIC after 24 hrs by WST1 assay; format: functional; outline: as §2
Candida tropicalis [48] = experiment: Inhibition of ergosterol biosynthesis in Candida tropicalis ATCC 750 assessed as ergosterol content at MIC after 16 hrs by spectrophotometer analysis; format: functional; design: scale not given: the % may be the effect or the level left
Outline: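 Cells were harvested, washed, and wet pellet weight recorded. Pellets were saponified in 3 mL 25% alcoholic KOH at 85 °C for 1 h, then sterols extracted into n-heptane. Ergosterol is expressed relative to untreated control cells.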

Candida albicans [49] = experiment: Antifungal activity against clinical isolates of Candida albicans 2779 at half MIC after 48 hrs by disc diffusion assay; format: functional; outline: as §4

MIC (Candida albicans [1]): > 1000 µg/mL
MIC (Candida tropicalis [2]): > 1000 µg/mL
MIC (Candida tropicalis [3]): > 1000 µg/mL
MIC (Candida tropicalis [4]): > 1000 µg/mL
MIC (Candida albicans [5]): > 1000 µg/mL
MIC (Candida albicans [6]): > 1000 µg/mL
MIC (Candida albicans [7]): > 1000 µg/mL
SMILES: CCc1ccnc(-c2nccn2Cc2nnc(-c3ccc(Cl)cc3)o2)c1

MIC (Candida albicans [1]): 16 µg/mL (≈ 42.5 µM)
MIC (Candida tropicalis [2]): 64 µg/mL (≈ 170 µM)
MIC (Candida tropicalis [3]): 16 µg/mL (≈ 42.5 µM)
MIC (Candida tropicalis [4]): 16 µg/mL (≈ 42.5 µM)
MIC (Candida albicans [5]): 32 µg/mL (≈ 85 µM)
MIC (Candida albicans [6]): 8 µg/mL (≈ 21.3 µM)
MIC (Candida albicans [7]): 16 µg/mL (≈ 42.5 µM)
SMILES: CCc1ccnc(-c2nccn2Cc2nnc(-c3ccc([N+](=O)[O-])cc3)o2)c1
Activity (Candida albicans [8]): 16.88%
Activity (Candida albicans [9]): 31%
Activity (Candida tropicalis [10]): 91%
Activity (Candida tropicalis [11]): 59%
inhibition zone (IZ) (Candida albicans [12]): 9 mm
inhibition zone (IZ) (Candida albicans [13]): 0 mm
inhibition zone (IZ) (Candida albicans [14]): 11 mm
Activity (Candida albicans [15]): 89%
Activity (Candida albicans [16]): 45%
inhibition zone (IZ) (Candida tropicalis [17]): 3 mm
inhibition zone (IZ) (Candida albicans [18]): 3 mm
inhibition zone (IZ) (Candida albicans [19]): 5 mm
Activity (Candida albicans [20]): 86%
inhibition zone (IZ) (Candida tropicalis [21]): 9 mm
Activity (Candida albicans [22]): 8.02%
Activity (Candida albicans [23]): 57.94%
Activity (Candida albicans [24]): 43%
Activity (Candida albicans [25]): 47%
inhibition zone (IZ) (Candida albicans [26]): 8 mm
inhibition zone (IZ) (Candida tropicalis [27]): 9 mm
Activity (Candida tropicalis [28]): 15.6%
inhibition zone (IZ) (Candida tropicalis [29]): 14 mm
Activity (Candida albicans [30]): 87%
Activity (Candida tropicalis [31]): 35.57%
inhibition zone (IZ) (Candida tropicalis [32]): 4 mm
inhibition zone (IZ) (Candida albicans [33]): 15 mm
inhibition zone (IZ) (Candida tropicalis [34]): 8 mm
Activity (Candida tropicalis [35]): 89%
inhibition zone (IZ) (Candida tropicalis [36]): 1 mm
inhibition zone (IZ) (Candida tropicalis [37]): 1 mm
inhibition zone (IZ) (Candida albicans [38]): 11 mm
Activity (Candida tropicalis [39]): 57.94%
inhibition zone (IZ) (Candida albicans [40]): 5 mm
Activity (Candida tropicalis [41]): 57%
Activity (Candida albicans [42]): 99%
inhibition zone (IZ) (Candida albicans [43]): 8 mm
Activity (Candida tropicalis [44]): 52%
inhibition zone (IZ) (Candida albicans [45]): 1 mm
inhibition zone (IZ) (Candida tropicalis [46]): 12 mm
Activity (Candida albicans [47]): 35.57%
Activity (Candida tropicalis [48]): 100%
inhibition zone (IZ) (Candida albicans [49]): 2 mm
